Measured values: ChEMBL document CHEMBL3045132, “Synthesis and antiviral activity of novel chiral cyanoacrylate derivatives” (2005)

Legend:
Format in all cases: functional
Amaranthus retroflexus [1] = assay: Herbicidal activity against Amaranthus retroflexus assessed as inhibition effect at 1500 g/ha sprayed soil immediately after seed planting
Summary of the method: (§1)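 Pre-emergence: compounds sprayed onto soil immediately after seed planting; equal amount of water sprayed as control. Aerial tissue fresh weight measured 10 days after treatment; activity expressed as percent inhibition of aerial fresh weight.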

PC-3 = assay: Antiproliferative activity against Homo sapiens (human) PC3 cells at 5 uM measured after 72 hr by MTT assay; conditions: PC-3, 72 h
Summary of the method: (§2)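 Cells plated at 3 × 10³/well in F-12 (PC3) or RPMI 1640 (A431) with 10% fetal bovine serum; compounds dissolved in DMSO, diluted in medium, exposed 72 h; vehicle control 0.1% DMSO. MTT cleavage to formazan read at 550 nm. Inhibition rate (%) = (A1 − A2)/A1 × 100, A1 untreated and A2 treated mean optical density; values as mean ± s.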

Echinochloa crus-galli [2] = assay: Herbicidal activity against Echinochloa crus-galli (barnyard grass) assessed as inhibition effect at 1500 g/ha sprayed to the stem and leaves after seed germination
Summary of the method: (§3)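 Post-emergence: compounds sprayed onto stems and leaves after seed germination; equal amount of water sprayed as control. Aerial tissue fresh weight measured 10 days after treatment; activity expressed as percent inhibition of aerial fresh weight.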

A-431 = assay: Antiproliferative activity against Homo sapiens (human) A431 cells at 5 uM measured after 72 hr by MTT assay; conditions: A-431, 72 h; summary of the method: as §2
Tobacco mosaic virus [3] = assay: Antiviral activity against Tobacco mosaic virus (TMV) inoculated in whole leaves of Nicotiana tabacum L. assessed as curative effect measured as local lesion number at 500 mg/l after 3 to 4 days
Summary of the method: (§4)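 Same-age N. tabacum L. leaves dipped-inoculated over the whole leaf with TMV at 6 × 10^-3 mg/mL, then washed with water and dried. Compound solution smeared on left half, solvent on right half as control. Local lesions counted 3-4 days after inoculation; three repetitions. Inhibition (%) calculated from control versus treated average lesion numbers.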

[4] = tested on: Brassica rapa subsp. oleifera; assay: Herbicidal activity against Brassica rapa subsp. oleifera assessed as inhibition effect at 1500 g/ha sprayed soil immediately after seed planting; summary of the method: as §1
Amaranthus retroflexus [5] = assay: Herbicidal activity against Amaranthus retroflexus assessed as inhibition effect at 1500 g/ha sprayed to the stem and leaves after seed germination; summary of the method: as §3
Tobacco mosaic virus [6] = assay: Antiviral activity against Tobacco mosaic virus (TMV) inoculated in left side of Nicotiana tabacum L. leaves assessed as inhibition of local lesion number at 500 mg/l measured after 3 to 4 days
Summary of the method: (§5)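 Half-leaf test on Nicotiana tabacum L.: TMV mixed with an equal volume of compound solution for 30 min, then inoculated on the left half-leaf; right half received virus plus solvent as control. Local lesions counted 3-4 days after inoculation; three repetitions. Inhibition (%) = (control lesions − treated lesions)/control lesions.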

Echinochloa crus-galli [7] = assay: Herbicidal activity against Echinochloa crus-galli (barnyard grass) assessed as inhibition effect at 1500 g/ha sprayed soil immediately after seed planting; summary of the method: as §1
[8] = tested on: Brassica rapa subsp. oleifera; assay: Herbicidal activity against Brassica rapa subsp. oleifera assessed as inhibition effect at 1500 g/ha sprayed to the stem and leaves after seed germination; summary of the method: as §3
Tobacco mosaic virus [9] = assay: Antiviral activity against Tobacco mosaic virus (TMV) inoculated in left side of Nicotiana tabacum L. leaves assessed as inhibition of local lesion number at 50 mg/l measured after 3 to 4 days; summary of the method: as §5
Tobacco mosaic virus [10] = assay: Antiviral activity against Tobacco mosaic virus (TMV) inoculated in whole leaves of Nicotiana tabacum L. assessed as curative effect measured as local lesion number at 50 mg/l after 3 to 4 days; summary of the method: as §4

SMILES	inhibition at 1500 g/ha (Amaranthus retroflexus [1]) [%]	inhibition at 5 µM (PC-3) [%]	inhibition at 1500 g/ha (Echinochloa crus-galli [2]) [%]	inhibition at 5 µM (A-431) [%]	inhibition at 500 µg/mL (Tobacco mosaic virus [3]) [%]	inhibition at 1500 g/ha [4] [%]	inhibition at 1500 g/ha (Amaranthus retroflexus [5]) [%]	inhibition at 500 µg/mL (Tobacco mosaic virus [6]) [%]	inhibition at 1500 g/ha (Echinochloa crus-galli [7]) [%]	inhibition at 1500 g/ha [8] [%]	inhibition at 50 µg/mL (Tobacco mosaic virus [9]) [%]	inhibition at 50 µg/mL (Tobacco mosaic virus [10]) [%]
CCOC(=O)/C(C#N)=C(/Nc1ccc(C(F)(F)F)cc1)N[C@H](C)c1ccccc1	0	59.4	2.86	43.1	39.1	16.1	0	28.9	11.4	0		
CCOC(=O)/C(C#N)=C(/Nc1ccc(C(F)(F)F)cc1)N[C@@H](C)c1ccccc1	10.5	49.1	5.71	39.9	15.2	21.4	0	6.1	10	30.5		
CCOC(=O)/C(C#N)=C(/Nc1ccc(Br)cc1)N[C@H](C)c1ccccc1	0	1.5	0	16.1	12.3	5.38	0	53.4	4.29	10.9		
CCOC(=O)/C(C#N)=C(/Nc1ccc(Br)cc1)N[C@@H](C)c1ccccc1	0	24.7	34.3	19.3	3.4	1.29	0	0	10	35.3		
CCOC(=O)/C(C#N)=C(/Nc1ccc([N+](=O)[O-])cc1)N[C@H](C)c1ccccc1	0	2.9	0	23.6	43.1	21.4	0	89.1	18.6	17.2		
CCOC(=O)/C(C#N)=C(/Nc1ccc([N+](=O)[O-])cc1)N[C@@H](C)c1ccccc1	0	0.7	13.3	18.1	13.1	25	0	5.3	14.3	32.1		
CCOC(=O)/C(C#N)=C(/NNC(=O)c1cc(OC)c(OC)c(OC)c1)N[C@H](C)c1ccccc1	26.3	32.1	7.62	25.1	26.7	0	0	46.4	5.71	3.13		
CCOC(=O)/C(C#N)=C(/NNC(=O)c1cc(OC)c(OC)c(OC)c1)N[C@@H](C)c1ccccc1	10.5	3.2	0	29.4	12.1	0	0	7.5	7.14	18.8		
COc1ccc2c3c(c4cc(OC)c(OC)cc4c2c1)C[C@H]1CCCN1C3 [(-)-ANTOFINE]											14	29.2
O=c1[nH]cc(F)c(=O)[nH]1 [FLUOROURACIL]		41.1		30.7								
CNCC(=O)N[C@@H](CO)C(=O)N[C@H]1[C@H](O)[C@@H](O)[C@H](n2ccc(N)nc2=O)O[C@@H]1C(N)=O [NINGNANMYCIN]					28.9			88.9				
